# Screens from PubChem BioAssay.
# TAG inh = reduces triacylglycerol accumulation in H9c2 cells; Nile Red lipid (TAG) fluorescence; cells loaded with 200 µM oleic acid; inhibition, % at 12.5 µM; hit rate 0.66% among 230,000; AID 651582;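 active = pattern-corrected inhibition of lipid staining of at least 50% with the nuclear-stain viability signal not falling by more than 50%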;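 note: 0% = DMSO wells and 100% = triacsin C control wells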
# hiPSC survival = increases survival of single human iPS cells | hiPSC single-cell survival, ATPlite luminescence; 100% = ROCK inhibitor wells, 0% = DMSO | survival enhancement, % at 20 µM | hit rate 0.044% among 360,000 | AID 602274; in the data active = survival enhancement above about 18%;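 note: cells exposed to compounds for 16 hours before the ATP read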
# Jurkat NFkB inh = lowers PMA/ionomycin-induced NF-kB signal in Jurkat cells; hit rate 0.53% among 330,000; PMA/ionomycin-induced NF-kB luciferase reporter, luminescence; inhibition, % at 4 µM; in the data active = inhibition above about 50%
# Lipid droplet = hepatic lipid droplet formation modulation. AML12 mouse hepatocytes, oleate lipid droplets, BODIPY imaging. inhibition, % at 6.5 µM. AID 1656. hit rate 0.4% among 240,000;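 active = lipid droplet intensity inhibited by at least 50%, with more than 500 cells counted; inconclusive = wells with under 300 cells, treated as cytotoxic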
#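 Assay system: AML12 mouse liver cells | Compound: 6.5 µM single-point dosing | Schedule: Overnight exposure | Technique: Fluorescence imaging, 20x objective, two fields per well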
# 697 NFkB inh = inhibitors of the PMA/ionomycin-induced NF-kB reporter in 697 B cells; 697 B-cell NF-kB luciferase reporter, 16 h; inhibition, % at 4 µM; hit rate 0.33% among 330,000; in the data active = inhibition above about 35%
# Gli-Sufu antag = Gli-Sufu pathway antagonism; Sufu-KO-LIGHT fibroblasts, Gli luciferase reporter luminescence; inhibition, % at 5 µM; hit rate 0.74% among 340,000; AID 588413;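 active = inhibition above about 55%, limit read from the data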;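 note: 0% = DMSO-treated cells and 100% = wells with medium but no cells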
# Jurkat NFkB conf = inhibitors of the PMA/ionomycin-induced NF-kB reporter in Jurkat cells, retest; shares compounds with Jurkat NFkB inh; Jurkat NF-kB luciferase, 16 h; inhibition, % at 4 µM; hit rate 27% among 2,700; AID 435020;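 active = inhibition reaching about 45% at 4 µM in either replicate, limit read from the data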;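 note: plate controls were PMA/ionomycin stimulated DMSO wells for no effect and unstimulated DMSO wells for full effect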
# 697 NFkB conf = lowers PMA/ionomycin-induced NF-kB signal in 697 B cells; 697 B-cell NF-kB luciferase, 16 h; AID 449746; shares compounds with 697 NFkB inh; hit rate 35% among 2,000; inhibition, % at 4 µM; in the data active = inhibition mostly above about 28%, no sharp cut-off; inactive = mostly below about 22%
# An asterisk follows results filed as active; i = inactive; ? = inconclusive; . = no result given. This is a sample that favours compounds with a hit; in the whole collection about 1.8% have one here.
SMILES,TAG inh,hiPSC survival,Jurkat NFkB inh,Lipid droplet,697 NFkB inh,Gli-Sufu antag,Jurkat NFkB conf,697 NFkB conf
CC(C)c1ccc(-n2cnn(-c3ncccc3[N+](=O)[O-])c2=O)cc1,-9,-3,-204,1,-155,-119,-126,.
COc1cccc(NC(=O)c2cnn(-c3ccccc3)c2C)c1,.,0,-169,18,-187,-89,-82,.
COc1ccc(C(=O)N2CCOCC2c2cc(C(=O)NCc3ccccc3)no2)cc1 (stereo unspecified),8,-2,.,.,.,.,.,.
Nc1nc(Cl)nc2c1ncn2C1CC(O)C(CO)O1 (stereo unspecified),33,0,51*,.,65*,.,50*,68*
O=C(CSc1nc2ccccc2n1-c1ccccc1)Nc1ncc(Cl)cc1Cl,.,2,-56,-17,i,3,.,i
Cc1nn(-c2nc3ccccc3s2)c(C)c1Oc1ccccc1O,.,0,-194,-8,i,-10,-142,i
Cc1ccc2[nH]c3c(c2c1)CCCC3NC(=O)CCl (stereo unspecified),.,3,97*,28,-262,28,95*,-52
Fc1ccc(NCc2nnc(SCc3ccccc3)o2)cc1,9,0,-7,-18,8,-1,.,.
COc1ccc2nc3n(c(=O)c2c1)-c1ncccc1C(=O)NC3Cc1ccccc1 (stereo unspecified),7,0,.,.,.,.,.,.
c1ccc2nc(-c3ccc4c(c3)OCO4)ccc2c1,.,1,-157,8,-203,-131,-84,.
CC(C)Cn1c(N)c(C(=O)CSc2ccc3c(c2)OCCO3)c(=O)n(C)c1=O,-114,-2,54*,.,39*,64*,47,-5
CC1Cc2ccccc2N1C(=O)/C=C/c1cccc(F)c1 (stereo unspecified),1,0,-176,-2,-127,-102,-102,.
O=C(c1cccs1)c1ccc(-c2cccs2)s1,-1,-3,-191,.,-381,0,-100,-283
Cc1ccc2nc(NC(=O)CCCC(=O)O)sc2c1,1,-1,55*,9,71*,33,69*,76*
Cc1cc(CN2CCN(CC(=O)Nc3cc(C(F)(F)F)ccc3-n3cncn3)CC2)no1,17,0,11,.,-13,5,.,.
Cc1ccccc1N(C(=O)c1snc(C(N)=O)c1N)C(C(=O)NCc1ccccc1)c1ccc(O)cc1 (stereo unspecified),.,0,12,-2,3,-2,.,.
COc1cc(N)c(C(=O)c2nccc3cc(OC)c(OC)cc23)cc1OC,.,0,-15,-1,-6,9,.,.
O=C(Nc1nnc([C@@H]2C[C@H](O)[C@@H](CO)O2)s1)Nc1ccc(F)cc1F,-1,-1,.,.,.,.,.,.
Cc1nc(NCc2ccco2)c2c(C)c(C)sc2n1,.,-2,70*,-28,-281,14,58*,-43
Cc1cc(C(=O)COC(=O)c2ccccc2O)c(C)n1CC1CCCO1 (stereo unspecified),-5,-6,74*,.,52*,58*,86*,43*
COc1cc2c(cc1NC(=O)c1ccc(C(C)(C)C)cc1)CCCC2,30,5,-61,.,i,8,.,-486
O=C(N/N=C/c1cn(-c2ccccc2)nc1-c1cc2ccccc2o1)c1ccncc1,28,-2,-155,27,-142,-110,-119,.
O=C(Nc1ccc(-c2nc3ccccc3s2)c(OC(=O)c2ccccc2)c1)c1ccccc1,.,3,-167,8,-171,-12,-113,.
C=CCn1c2ccccc2c(=O)c2cc(C#CC[C@@H](C)O)ccc21,-25,-4,-144,.,-140,-51,.,.
O=C(C[C@H]1C/C=C\C[C@H](NC(=O)OCC2c3ccccc3-c3ccccc32)C(=O)OC[C@H](Cc2ccccc2)NC1=O)N[C@H](CO)Cc1ccccc1,-1,-1,-10,.,-1,49,.,.
SMILES,TAG inh,hiPSC survival,Jurkat NFkB inh,Lipid droplet,697 NFkB inh,Gli-Sufu antag,Jurkat NFkB conf,697 NFkB conf
Cc1cc(C(=O)C(C)OC(=O)c2ccc(NC(=O)CC#N)cc2)c(C)n1-c1ccc(OC(F)F)cc1 (stereo unspecified),3,-4,8,.,-10,29,.,.
c1ccc(-c2noc(-c3ccc4c(c3)OCO4)n2)cc1,0,-4,-182,24,-342,-74,-112,-275
O=C(Nc1nc(-c2ccc(F)c(F)c2)cs1)c1ccc(OCC2CCCO2)cc1 (stereo unspecified),.,0,58*,-15,50*,12,63*,33*
CC(=O)Nc1ccc(C23CC4CC(CC(C4)C2)C3)cc1,.,1,2,-1,-19,-2,.,.
N#CCCCC#Cc1ccc2c(c1)COc1c3ccccc3nn1-2,-15,-3,-193,.,-442,-60,-55,-381
COc1cc([N+](=O)[O-])ccc1N/C=C/C(=O)c1cccs1,.,-2,-188,.,-267,-67,-72,-169
COc1cccc(NC(=O)Nc2nc(-c3ccc(OC)c(OC)c3)cs2)c1,.,0,90*,-8,56*,33,14,3
Oc1c(N=Nc2ccccc2)sc2ccccc12,-3,0,-176,18,-268,30,-128,-286
Cc1cc(-c2ccccc2)n2ncc(-c3ccccc3)c2n1,.,-3,-202,-19,i,-36,-91,i
CC(O)(c1cccnc1)c1nc(-c2ccc3ccccc3c2)cs1 (stereo unspecified),-15,-1,.,.,.,.,.,.
CCCCCCCCNc1ncnc2ccccc12,.,0,71*,-88,107*,82*,68*,100*
O=C(CCl)N1CCCC1c1ccc2c(c1)OCCO2 (stereo unspecified),.,1,85*,29,52*,0,78*,67*
COc1ccccc1N1CCN(c2ccc3ccccc3n2)CC1,.,-1,-157,-14,-311,-52,-99,-258
Fc1ccccc1N=C1NN=C(c2ccccc2)CS1,-12,0,-197,13,-196,-63,-112,.
O=C(c1ccc(OC2CCN(Cc3ccccn3)CC2)cc1)N1CCCC(O)C1 (stereo unspecified),116,0,-15,43,7,-1,.,.
CCCCc1ccc(-c2ccc(Br)cc2O)nc1,-17,-2,-213,4,-273,-103,-98,-169
O=S1(=O)CCN(C2CCCCCCC2)CC1,-10,-2,.,.,.,.,.,.
COc1cccc(/C=C/C(=O)Nc2ccc3c(c2)OCCO3)c1OC,7,-1,-183,4,-52,-60,-108,.
N#Cc1cc2c(nc1SCC(=O)Nc1nccs1)CCCCC2,.,-4,-230,8,-309,-119,-86,-258
CC(=O)Nc1ccccc1OCC(=O)c1cc(C)n(Cc2cccs2)c1C,-127,-2,56*,-129,96*,79*,58*,65*
COc1ccc(C(=O)Nc2ccc3ncccc3c2)cc1,.,-1,-103,-2,-290,-56,.,-333
